According to ChEMBL document CHEMBL2163334, “Discovery of highly potent and selective pan-Aurora kinase inhibitors with enhanced in vivo antitumor therapeutic index” (J Med Chem, 2012):
Calls of active or inactive are those of the source. No cut-off for these calls is given here.

How the values were obtained:
[1] = Clearance in Sprague-Dawley rat at 1 mg/kg, iv administered using PEG400/water as vehicle; type: ADME, organism-based; design: dose 1 mg/kg, route intravenous; details: in vivo
Summary of the method: (§1)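 SD rats fasted overnight, given 1 mg/kg iv in PEG400/water (3:1, v/v); three per arm. Blood into K3 EDTA at 5, 15, 30 min, 1, 2, 4, 6, 24 h, spun at 4 °C; plasma extracted with six volumes acetonitrile plus internal standard and quantified by LC-MS/MS (C8 column, formic acid/ACN gradient).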

[2] = test system: HCT-116; assay: Antitumor activity against human HCT116 cells xenografted in athymic nude rat assessed as tumor growth inhibition at 10 mg/kg, iv administered QD for 4 days per week followed by 3 days off per week for 3 weeks; type: functional, organism-based; design: dose 10 mg/kg
Summary of the method: (§2)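 Subcutaneous flank HCT-116 xenografts in nude rats; at Day 1 groups of 10 with mean tumor 301-306 mm³. Tail-vein iv in TPPW (2% Tween-80, 5% propylene glycol, 10% PG-400, 83% water) at 10 mL/kg, weight-adjusted: days 1,3,5,8,10,12,15,17,19 or days 1-4, 8-11, 15-18. Irinotecan control 100 mg/kg ip weekly ×3.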

[3] = test system: Rattus norvegicus; assay: Toxicity in athymic nude rat bearing human HCT116 cells assessed body weight loss at 40 mg/kg, iv administered every other day from day 10 post tumor-injection for 3 weeks; type: organism-based, HCT-116; design: dose 40 mg/kg, route intravenous; details: in vivo, 504 h; summary of the method: as §2
[4] = Half life in Nu/Nu rat at 30 mg/kg, iv administered using TPPW as vehicle; type: ADME, organism-based; design: dose 30 mg/kg, route intravenous; details: in vivo
Summary of the method: (§3)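 Plasma from K3 EDTA blood at 5, 15, 30 min, 1, 2, 4, 6, 24 h; acetonitrile extraction with internal standard, LC-MS/MS on C8 column, 5-95% ACN gradient with 0.05% formic acid.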

[5] = target: T1, Aurora kinase A (Homo sapiens, UniProt O14965); assay: Binding affinity to Aurora kinase A catalytic domain by competition binding assay
T1 sequence (O14965 whole entry): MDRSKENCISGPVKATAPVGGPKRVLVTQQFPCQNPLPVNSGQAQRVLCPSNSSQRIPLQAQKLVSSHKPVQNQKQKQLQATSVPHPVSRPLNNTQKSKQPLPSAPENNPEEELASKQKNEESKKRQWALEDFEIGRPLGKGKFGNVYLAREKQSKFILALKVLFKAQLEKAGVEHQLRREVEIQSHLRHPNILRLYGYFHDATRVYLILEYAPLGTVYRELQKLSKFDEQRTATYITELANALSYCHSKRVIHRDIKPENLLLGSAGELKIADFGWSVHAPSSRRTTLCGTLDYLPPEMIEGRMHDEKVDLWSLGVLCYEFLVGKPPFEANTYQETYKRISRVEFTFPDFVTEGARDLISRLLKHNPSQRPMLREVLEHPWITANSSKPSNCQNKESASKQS

[6] = AUC (0 to infinity) in Nu/Nu rat at 3 mg/kg, iv administered using TPPW as vehicle; type: ADME, organism-based; design: time infinity, dose 3 mg/kg, route intravenous; details: plasma; summary of the method: as §3
[7] = target: T2, Aurora kinase B (Homo sapiens, UniProt Q96GD4); assay: Inhibition of Aurora kinase B in human HCT116 cells assessed as induction of 8N polyploidy; type: cell-based; details: HCT-116
[8] = Protein binding in plasma; type: ADME, cell-free; details: read-out: PPB
[9] = test system: HCT-116; assay: Antitumor activity against human HCT116 cells xenografted in athymic nude rat assessed as tumor growth inhibition at 5 mg/kg, iv administered QD for 4 days per week followed by 3 days off per week for 3 weeks; type: functional, organism-based; design: dose 5 mg/kg; summary of the method: as §2
[10] = Half life in Nu/Nu rat at 3 mg/kg, iv administered using TPPW as vehicle; type: ADME, organism-based; design: dose 3 mg/kg, route intravenous; details: in vivo; summary of the method: as §3
[11] = target: T2, Aurora kinase B; assay: Binding affinity to Aurora kinase B catalytic domain by competition binding assay
[12] = Half life in Nu/Nu rat at 10 mg/kg, iv administered using TPPW as vehicle; type: ADME, organism-based; design: dose 10 mg/kg, route intravenous; details: in vivo; summary of the method: as §3
[13] = target: T2, Aurora kinase B; assay: Inhibition of Aurora kinase B-mediated histone H3 Ser10 phosphorylation in human HCT116 cells after 2 hrs by sandwich ELISA; type: cell-based, HCT-116
Summary of the method: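 HCT-116 cells seeded 4 × 10⁴/well, 4-6 h at 37 °C, then arrested overnight (16-18 h) with nocodazole at 66 ng/mL final. Treated 2 h with nine-point 3-fold dilutions in DMSO; lysed with phosphatase inhibitor, phospho-H3 (Ser10) sandwich ELISA read at 450 nm. IC50 = 50% inhibition of phosphorylation; duplicate runs averaged.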

[14] = AUC (0 to infinity) in Nu/Nu rat at 30 mg/kg, iv administered using TPPW as vehicle; type: ADME, organism-based; design: time infinity, dose 30 mg/kg, route intravenous; details: plasma; summary of the method: as §3
[15] = test system: Rattus norvegicus; assay: Toxicity in athymic nude rat bearing human HCT116 cells assessed body weight loss up to 20 mg/kg, iv administered every other day from day 10 post tumor-injection for 3 weeks; type: organism-based, HCT-116; design: dose 20 mg/kg, route intravenous; details: in vivo, 504 h; summary of the method: as §2
[16] = test system: Rattus norvegicus; assay: Toxicity in athymic nude rat bearing human HCT116 cells assessed as adverse effects at 5 to 10 mg/kg, iv administered QD for 4 days per week followed by 3 days off per week for 3 weeks; type: organism-based, HCT-116; design: dose 5-10 mg/kg, route intravenous; details: in vivo; summary of the method: as §2
[17] = Half life in Sprague-Dawley rat at 1 mg/kg, iv administered using PEG400/water as vehicle; type: ADME, organism-based; design: dose 1 mg/kg, route intravenous; details: in vivo; summary of the method: as §1
[18] = Volume of distribution in Nu/Nu rat at 3 mg/kg, iv administered using TPPW as vehicle; type: ADME, organism-based; design: dose 3 mg/kg, route intravenous; details: in vivo; summary of the method: as §3
[19] = target: T3, Aurora kinase C (Homo sapiens, UniProt Q9UQB9); assay: Binding affinity to Aurora kinase C
T3 sequence (Q9UQB9 whole entry): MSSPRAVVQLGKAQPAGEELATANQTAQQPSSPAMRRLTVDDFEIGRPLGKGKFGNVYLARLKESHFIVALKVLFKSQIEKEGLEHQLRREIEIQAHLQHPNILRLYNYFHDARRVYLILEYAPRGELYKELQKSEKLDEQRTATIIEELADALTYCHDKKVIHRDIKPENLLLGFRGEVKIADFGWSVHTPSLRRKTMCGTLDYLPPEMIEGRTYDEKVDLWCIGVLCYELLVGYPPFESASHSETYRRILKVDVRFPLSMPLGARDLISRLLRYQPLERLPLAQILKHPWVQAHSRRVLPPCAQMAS

[20] = Volume of distribution in Sprague-Dawley rat at 1 mg/kg, iv administered using PEG400/water as vehicle; type: ADME, organism-based; design: dose 1 mg/kg, route intravenous; details: in vivo; summary of the method: as §1
[21] = AUC (0 to infinity) in Sprague-Dawley rat at 1 mg/kg, iv administered using PEG400/water as vehicle; type: ADME, organism-based; design: time infinity, dose 1 mg/kg, route intravenous; details: plasma; summary of the method: as §1
[22] = AUC (0 to infinity) in Nu/Nu rat at 10 mg/kg, iv administered using TPPW as vehicle; type: ADME, organism-based; design: time infinity, dose 10 mg/kg, route intravenous; details: plasma; summary of the method: as §3
[23] = Volume of distribution in Nu/Nu rat at 10 mg/kg, iv administered using TPPW as vehicle; type: ADME, organism-based; design: dose 10 mg/kg, route intravenous; details: in vivo; summary of the method: as §3
[24] = test system: HCT-116; assay: Antiproliferative activity against human HCT116 cells after 72 hrs by BrdU-based ELISA; type: functional, cell-based; details: HCT-116, 72 h
Summary of the method: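 HCT-116 cells in McCoy's 5A with 10% FBS and pen/strep, seeded 800 cells/well, left overnight at 37 °C, 5% CO2. Nine-point 3-fold serial dilutions in DMSO added for 72 h; BrdU colorimetric ELISA read at 450 and 690 nm. IC50 is the concentration halving proliferation; duplicate runs averaged.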

[25] = Clearance in athymic Nu/Nu rat at 30 mg/kg, iv administered using TPPW as vehicle; type: ADME, organism-based; design: dose 30 mg/kg, route intravenous; details: in vivo; summary of the method: as §3
[26] = Volume of distribution in Nu/Nu rat at 30 mg/kg, iv administered using TPPW as vehicle; type: ADME, organism-based; design: dose 30 mg/kg, route intravenous; details: in vivo; summary of the method: as §3
[27] = Clearance in athymic Nu/Nu rat at 10 mg/kg, iv administered using TPPW as vehicle; type: ADME, organism-based; design: dose 10 mg/kg, route intravenous; details: in vivo; summary of the method: as §3
[28] = test system: HCT-116; assay: Antitumor activity against human HCT116 cells xenografted in athymic nude rat assessed as tumor stasis at 10 to 20 mg/kg, iv administered every other day from day 10 post tumor-injection for 3 weeks measured upto 40 days; type: functional, organism-based
Summary of the method: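 HCT-116 flank xenografts in nude rats, groups of 10 at mean 301-306 mm³; iv tail-vein dosing in TPPW at 10 mL/kg on days 1,3,5,8,10,12,15,17,19; tumors followed after dosing stopped, study ending day 42 or day 60.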

[29] = target: T1, Aurora kinase A; assay: Inhibition of Aurora kinase A autophosphorylation in human HEK293 cells after 2 hrs by phosphor antibody readout assay; type: cell-based
[30] = test system: HCT-116; assay: Antitumor activity against human HCT116 cells xenografted in athymic nude rat assessed as tumor growth inhibition at 20 mg/kg, iv administered every other day from day 10 post tumor-injection for 3 weeks relative to vehicle treated control; type: functional; details: read-out: TGI; summary of the method: as §2
[31] = Clearance in athymic Nu/Nu rat at 3 mg/kg, iv administered using TPPW as vehicle; type: ADME, organism-based; design: dose 3 mg/kg, route intravenous; details: in vivo; summary of the method: as §3
[32] = test system: HCT-116; assay: Antitumor activity against human HCT116 cells xenografted in athymic nude rat assessed as tumor growth inhibition at 10 mg/kg, iv administered every other day from day 10 post tumor-injection for 3 weeks relative to vehicle treated control; type: functional; details: read-out: TGI; summary of the method: as §2

T2 sequence (Q96GD4 whole entry): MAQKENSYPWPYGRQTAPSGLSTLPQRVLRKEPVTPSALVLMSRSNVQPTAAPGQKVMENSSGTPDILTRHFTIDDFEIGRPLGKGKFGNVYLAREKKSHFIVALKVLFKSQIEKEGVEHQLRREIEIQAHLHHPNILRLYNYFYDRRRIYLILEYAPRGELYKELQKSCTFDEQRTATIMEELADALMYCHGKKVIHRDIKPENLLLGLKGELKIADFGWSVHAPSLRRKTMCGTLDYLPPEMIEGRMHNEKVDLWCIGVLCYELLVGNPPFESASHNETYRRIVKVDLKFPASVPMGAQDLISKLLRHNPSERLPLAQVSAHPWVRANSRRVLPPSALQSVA

Cc1cc(Nc2nc(Sc3ccc(NC(=O)CN4CC[C@@H](C(=O)NC5CCCC5)C4)cc3)nn3cccc23)n[nH]1
clearance [1]: 16.9 mL/min/kg
TGI [2]: Active
Activity [3]: > 10%
half-life [4]: 3.4 h
Kd [5]: 9.3 nM
AUC(0-inf) [6]: 3.2 µM·h
inhibition [7]: Dose-dependent effect
fraction unbound [8]: 0.01
TGI [9]: Active
half-life [10]: 1.5 h
Kd [11]: 1.9 nM
half-life [12]: 3.8 h
IC50 [13]: 3 nM
AUC(0-inf) [14]: 62.5 µM·h
Activity [15]: Non-toxic
Activity [16]: Non-toxic
half-life [17]: 9.4 h
Vd [18]: 1 L/kg
Kd [19]: < 10 nM
Vd [20]: 3.49 L/kg
AUC(0-inf) [21]: 1.8 µM·h
AUC(0-inf) [22]: 14.6 µM·h
Vd [23]: 1.1 L/kg
IC50 [24]: 2.3 nM
clearance [25]: 14.7 mL/min/kg
Vd [26]: 0.84 L/kg
clearance [27]: 20.7 mL/min/kg
Activity [28]: Active
IC50 [29]: 2 nM
inhibition in vivo at 20 mg/kg [30]: 82%
clearance [31]: 27.9 mL/min/kg
inhibition in vivo at 10 mg/kg [32]: 77%
